Test results taken from ChEMBL document CHEMBL2331484, “Synthesis and biological evaluation of scopoletin derivatives” (Bioorg Med Chem, 2013).
pIC50: −log10 of the molar value. Active and inactive are the calls of the source. The rule behind the calls is not given here.

Test system: HUVEC
Assay: Effect on total p38 MAPK level in VEGF-stimulated HUVEC pretreated at 10 to 50 umol/L for 30 mins before VEGF addition by Western blot analysis
Assay type: functional, cell-based
Conditions: Homo sapiens

Row | SMILES | Activity
1 | COc1cc2ccc(=O)oc2cc1OCC(=O)c1ccc(Cl)cc1 | inactive

Test system: HUVEC
Assay: Effect on total src level in VEGF-stimulated HUVEC pretreated at 10 to 50 umol/L for 30 mins before VEGF addition by Western blot analysis
Assay type: functional, cell-based
Conditions: Homo sapiens

Row | SMILES | Activity
2 | COc1cc2ccc(=O)oc2cc1OCC(=O)c1ccc(Cl)cc1 | inactive

Test system: HUVEC
Assay: Effect on total ERK1/2 level in VEGF-stimulated HUVEC pretreated at 10 to 50 umol/L for 30 mins before VEGF addition by Western blot analysis
Assay type: functional, cell-based
Conditions: Homo sapiens

Row | SMILES | Activity
3 | COc1cc2ccc(=O)oc2cc1OCC(=O)c1ccc(Cl)cc1 | inactive

Test system: HUVEC
Assay: Effect on total akt level in VEGF-stimulated HUVEC pretreated at 10 to 50 umol/L for 30 mins before VEGF addition by Western blot analysis
Assay type: functional, cell-based
Conditions: Homo sapiens

Row | SMILES | Activity
4 | COc1cc2ccc(=O)oc2cc1OCC(=O)c1ccc(Cl)cc1 | inactive

Target: MAP kinase p38 (Homo sapiens) (UniProt O15264+Q15759+Q16539+P53778)
Assay: Inhibition of VEGF receptor signaling in VEGF-stimulated HUVEC assessed a effect on p38 MAPK phosphorylation pretreated at 10 to 50 umol/L for 30 mins before VEGF addition by Western blot analysis
Assay type: protein assay
Conditions: not given

Row | SMILES | inhibition
5 | COc1cc2ccc(=O)oc2cc1OCC(=O)c1ccc(Cl)cc1 | inactive

Test system: not listed separately
Assay: Inhibition of VEGF receptor signaling in VEGF-stimulated HUVEC assessed a effect on src phosphorylation pretreated at 10 to 50 umol/L for 30 mins before VEGF addition by Western blot analysis
Assay type: cell-based
Conditions: Homo sapiens

Row | SMILES | inhibition
6 | COc1cc2ccc(=O)oc2cc1OCC(=O)c1ccc(Cl)cc1 | inactive

Test system: not listed separately
Assay: Inhibition of VEGF receptor signaling in HUVEC assessed a inhibition of VEGF-induced Akt phosphorylation pretreated at 10 to 50 umol/L for 30 mins before VEGF addition by Western blot analysis
Assay type: cell-based
Conditions: Homo sapiens

Row | SMILES | inhibition
7 | COc1cc2ccc(=O)oc2cc1OCC(=O)c1ccc(Cl)cc1 | Active

Test system: PANC-1
Assay: Inhibition of MMP-2 protein expression in human PANC1 cells at 10 to 50 umol/L after 24 hrs by SDS-PAGE analysis
Assay type: functional, cell-based
Conditions: not given
Outline: (§1)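 Gelatin zymography of culture medium from equal numbers of PANC-1 cells exposed to compound for 24 h. Samples run non-reduced and unboiled on 10% polyacrylamide with 1 mg/mL gelatin. Gel washed in 2.5% Triton X-100 buffer, digested 14 h at 37 °C in Tris–HCl/CaCl2/ZnCl2 buffer pH 7.6, then Coomassie-stained. Clear bands imaged.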

Row | SMILES | inhibition
8 | COc1cc2ccc(=O)oc2cc1OCC(=O)c1ccc(Cl)cc1 | Active

Test system: not listed separately
Assay: Inhibition of VEGF receptor signaling in HUVEC assessed a inhibition of VEGF-induced ERK1/2 phosphorylation pretreated at 10 to 50 umol/L for 30 mins before VEGF addition by Western blot analysis
Assay type: cell-based
Conditions: Homo sapiens

Row | SMILES | inhibition
9 | COc1cc2ccc(=O)oc2cc1OCC(=O)c1ccc(Cl)cc1 | inactive

Test system: PANC-1
Assay: Inhibition of MMP-9 protein expression in human PANC1 cells at 10 to 50 umol/L after 24 hrs by SDS-PAGE analysis
Assay type: functional, cell-based
Conditions: not given
Outline: as §1

Row | SMILES | inhibition
10 | COc1cc2ccc(=O)oc2cc1OCC(=O)c1ccc(Cl)cc1 | Active

Species on record: Gallus gallus
Assay: Antiangiogenic activity in chicken embryo chorioallantoic membrane model assessed as inhibition of new blood vessel formation at 10 nmol/egg after 48 hrs by microscopy
Assay type: functional, tissue-based
Conditions: not given
Outline: (§2)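 Fertilized chicken eggs incubated seven days at 37.5 °C, ~55% humidity, and the air sac membrane was detached. Sterile 5 × 5 mm filter paper soaked with DMSO or compound (5 and 10 nmol/egg) was air-dried and placed on the CAM. Eggs were sealed and reincubated. Fat emulsion (20%) was injected into the CAM and vessels photographed. Three independent experiments.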

Row | SMILES | inhibition
11 | COc1cc2ccc(=O)oc2cc1OCC(=O)c1ccc(Cl)cc1 | Active

Species on record: Gallus gallus
Assay: Antiangiogenic activity in chicken embryo chorioallantoic membrane model assessed as inhibition of new blood vessel formation at 5 nmol/egg after 48 hrs by microscopy
Assay type: functional, tissue-based
Conditions: not given
Outline: as §2

Row | SMILES | inhibition
12 | COc1cc2ccc(=O)oc2cc1OCC(=O)c1ccc(Cl)cc1 | Active

Test system: HUVEC
Assay: Antiangiogenic activity against HUVEC assessed as inhibition of VEGF-induced branching and network formation at 25 umol/L after 5 hrs by microscopy
Assay type: functional, cell-based
Conditions: Homo sapiens
Outline: (§3)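 Matrigel-coated wells gelled 37 °C 30 min. DMSO or compound (final 25 µmol/L) added for 30 min before plating. After 5 h, enclosed complete tubes counted in five random fields by microscopy. Triplicate experiments, means ± SEM.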

Row | SMILES | inhibition
13 | COc1cc2ccc(=O)oc2cc1OCC(=O)c1ccc(Cl)cc1 | Active

Test system: HUVEC
Assay: Antiangiogenic activity against HUVEC assessed as inhibition of VEGF-induced tube formation at 25 umol/L after 5 hrs by microscopy
Assay type: functional, cell-based
Conditions: Homo sapiens
Outline: as §3

Row | SMILES | inhibition
14 | COc1cc2ccc(=O)oc2cc1OCC(=O)c1ccc(Cl)cc1 | Active

Test system: HUVEC
Assay: Antiangiogenic activity against HUVEC assessed as inhibition of VEGF-induced cell migration at 25 umol/L after 20 hrs by Boyden chamber assay
Assay type: functional, cell-based
Conditions: Homo sapiens
Outline: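 Boyden chamber, 8.0 µm membrane. HUVECs at 80% confluence serum-starved 12 h in basal medium and suspended at 1 × 10⁶ cells/mL. Pre-treated 30 min at room temperature with DMSO or compound (final 25 µmol/L). After 20 h cells fixed, stained, and counted in five random fields. Triplicate experiments.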

Row | SMILES | inhibition
15 | COc1cc2ccc(=O)oc2cc1OCC(=O)c1ccc(Cl)cc1 | Active

Test system: HuT78
Assay: Cytotoxicity against human HUT78 cells after 24 hrs by MTT assay
Assay type: functional, cell-based
Conditions: HuT78, 24 h

Row | SMILES | pIC50
16 | COc1cc2ccc(=O)oc2cc1OCC(=O)c1ccc(Cl)cc1 | 4.21

Test system: K562
Assay: Cytotoxicity against human K562 cells after 24 hrs by MTT assay
Assay type: functional, cell-based
Conditions: K562, 24 h

Row | SMILES | pIC50
17 | COc1cc2ccc(=O)oc2cc1OCC(=O)c1ccc(Cl)cc1 | 4.28

Test system: HL-60
Assay: Cytotoxicity against human HL60 cells after 24 hrs by MTT assay
Assay type: functional, cell-based
Conditions: HL-60, 24 h

Row | SMILES | pIC50
18 | COc1cc2ccc(=O)oc2cc1OCC(=O)c1ccc(Cl)cc1 | 4.18

Test system: not listed separately
Assay: Cytotoxicity against human SHG44 cells after 24 hrs by MTT assay
Assay type: functional, cell-based
Conditions: SHG-44, 24 h

Row | SMILES | pIC50
19 | COc1cc2ccc(=O)oc2cc1OCC(=O)c1ccc(Cl)cc1 | < 4.00

Test system: A-431
Assay: Cytotoxicity against human A431 cells after 24 hrs by MTT assay
Assay type: functional, cell-based
Conditions: A-431, 24 h

Row | SMILES | pIC50
20 | COc1cc2ccc(=O)oc2cc1OCC(=O)c1ccc(Cl)cc1 | < 4.00

Test system: A549
Assay: Cytotoxicity against human A549 cells after 24 hrs by MTT assay
Assay type: functional, cell-based
Conditions: A549, 24 h

Row | SMILES | pIC50
21 | COc1cc2ccc(=O)oc2cc1OCC(=O)c1ccc(Cl)cc1 | < 4.00

Test system: MKN-45
Assay: Cytotoxicity against human MKN45 cells after 24 hrs by MTT assay
Assay type: functional, cell-based
Conditions: MKN-45, 24 h

Row | SMILES | pIC50
22 | COc1cc2ccc(=O)oc2cc1OCC(=O)c1ccc(Cl)cc1 | 4.00

Test system: HCT-116
Assay: Cytotoxicity against human HCT116 cells after 24 hrs by MTT assay
Assay type: functional, cell-based
Conditions: HCT-116, 24 h

Row | SMILES | pIC50
23 | COc1cc2ccc(=O)oc2cc1OCC(=O)c1ccc(Cl)cc1 | 4.23

Test system: HepG2
Assay: Cytotoxicity against human HepG2 cells after 24 hrs by MTT assay
Assay type: functional, cell-based
Conditions: HepG2, 24 h

Row | SMILES | pIC50
24 | COc1cc2ccc(=O)oc2cc1OCC(=O)c1ccc(Cl)cc1 | 4.25

Test system: MDA-MB-231
Assay: Cytotoxicity against human MDA-MB-231 cells after 24 hrs by MTT assay
Assay type: functional, cell-based
Conditions: MDA-MB-231, 24 h

Row | SMILES | pIC50
25 | COc1cc2ccc(=O)oc2cc1OCC(=O)c1ccc(Cl)cc1 | < 4.00

Test system: MDA-MB-435
Assay: Cytotoxicity against human MDA-MB-435 cells after 24 hrs by MTT assay
Assay type: functional, cell-based
Conditions: MDA-MB-435, 24 h

Row | SMILES | pIC50
26 | COc1cc2ccc(=O)oc2cc1OCC(=O)c1ccc(Cl)cc1 | 4.03

Test system: BXPC-3
Assay: Cytotoxicity against human BxPC3 cells after 24 hrs by MTT assay
Assay type: functional, cell-based
Conditions: BXPC-3, 24 h

Row | SMILES | pIC50
27 | COc1cc2ccc(=O)oc2cc1OCC(=O)c1ccc(Cl)cc1 | < 4.00

Test system: PANC-1
Assay: Cytotoxicity against human PANC1 cells after 24 hrs by MTT assay
Assay type: functional, cell-based
Conditions: PANC-1, 24 h

Row | SMILES | pIC50
28 | COc1cc2ccc(=O)oc2cc1OCC(=O)c1ccc(Cl)cc1 | 4.70

Test system: PBMC
Assay: Cytotoxicity against human PBMC after 24 hrs by MTT assay
Assay type: cell-based
Conditions: not given

Row | SMILES | pIC50
29 | COc1cc2ccc(=O)oc2cc1OCC(=O)c1ccc(Cl)cc1 | < 4.00

Test system: HUVEC
Assay: Antiproliferative activity against HUVEC assessed as growth inhibition rate after 24 hrs by MTT assay
Assay type: functional, cell-based
Conditions: Homo sapiens
Outline: (§4)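 HUVECs (passages 3–5, primary cord isolates) seeded at 1 × 10⁴ cells/well. Medium replaced with M199 containing 1% FBS plus compound. Viability read by MTT after 24 h. Percent inhibition was calculated from A570 minus A630 of treated versus control wells, and IC50 determined. Triplicate experiments, means ± SEM.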

Row | SMILES | pIC50
30 | COc1cc2ccc(=O)oc2cc1OCC(=O)c1ccc(Cl)cc1 | 5.00

Test system: HUVEC
Assay: Antiproliferative activity against HUVEC assessed as growth inhibition rate at 100 uM after 24 hrs by MTT assay
Assay type: functional
Conditions: Homo sapiens, read-out: GI
Outline: as §4

Row | SMILES | inhibition of growth at 100 µM
31 | COc1cc2ccc(=O)oc2cc1OCC(=O)c1ccc(Cl)cc1 | 83.8%

Test system: HUVEC
Assay: Antiproliferative activity against HUVEC assessed as growth inhibition rate at 10 uM after 24 hrs by MTT assay
Assay type: functional
Conditions: Homo sapiens, read-out: GI
Outline: as §4

Row | SMILES | inhibition of growth at 10 µM
32 | COc1cc2ccc(=O)oc2cc1OCC(=O)c1ccc(Cl)cc1 | 62.6%

Test system: HUVEC
Assay: Antiangiogenic activity against HUVEC assessed as inhibition of VEGF-induced migration at 25 umol/L after 20 hrs by microscopy
Conditions: Homo sapiens

Row | SMILES | inhibition
33 | COc1cc2ccc(=O)oc2cc1OCC(=O)c1ccc(Cl)cc1 | Active
